According to ChEMBL document CHEMBL1151790, “Novel angular furoquinolinones bearing flexible chain as antitumor agent: design, synthesis, cytotoxic evaluation, and DNA-binding studies” (Bioorg Med Chem, 2008):
Calls of active or inactive are those of the source. The calls are words filed in the database; no cut-off is given here.

Key:
[1] = test system: DNA; experiment: Binding affinity to calf thymus DNA by fluorescence quenching technique; type: nucleic-acid assay; conditions: Bos taurus
Summary of the method: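 Calf-thymus DNA held at 50 µM with compound at […] in Tris–HCl (30 mM, pH 7.5); matching compound-only samples served as controls. Solutions […] 1 day at 25 °C in the dark, then fluorescence wavelength and intensity area measured.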

[2] = test system: HeLa; experiment: Cytotoxicity against human HeLa cells by MTT assay; type: functional, cell-based
Summary of the method: (§1)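 Cells run without irradiation; cytotoxicity read by microculture tetrazolium–formazan (MTT) method, reported as IC50.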

[3] = test system: Escherichia coli; experiment: Induction of DNA cleavage activity in Escherichia coli pBR322 DNA by gel electrophoresis
Summary of the method: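 Plasmid pBR322 DNA (25 ng/µL) incubated with compound at several concentrations in Tris–HCl (20 mM, pH 7.5), 25 °C, 12 h, no irradiation. Products resolved on 1% agarose with ethidium bromide staining; supercoiled (I), nicked (II), linear (III) forms scored; triplicate.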

[4] = Cytotoxicity against human QGY cells by MTT assay; type: functional, cell-based; summary of the method: as §1
[5] = test system: P388; experiment: Cytotoxicity against mouse P388 cells by MTT assay; type: functional, cell-based; summary of the method: as §1
[6] = test system: A549; experiment: Cytotoxicity against human A549 cells by SRB assay; type: functional, cell-based
Summary of the method: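 Cells run without irradiation; cytotoxicity read by sulforhodamine B dye staining, reported as IC50.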

[7] = test system: Escherichia coli; experiment: Induction of DNA photocleavage activity in Escherichia coli pBR322 DNA assessed as form 3 linear in presence of irradiation by gel electrophoresis
Summary of the method: (§2)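 pBR322 DNA (25 ng/µL) with compound at several concentrations in Tris–HCl (20 mM, pH 7.5), irradiated 2 h. Analysed on 1% agarose gel with ethidium bromide; supercoiled form I, nicked form II, linear form III; triplicate runs.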

[8] = test system: Escherichia coli; experiment: Induction of DNA photocleavage activity in Escherichia coli pBR322 DNA assessed as form 2 […] in presence of irradiation by gel electrophoresis; summary of the method: as §2
[9] = test system: K562; experiment: Cytotoxicity against human K562 cells by MTT assay; type: functional, cell-based; summary of the method: as §1
[10] = test system: DNA; experiment: Binding affinity to calf thymus DNA by circular dichroism spectra; type: nucleic-acid assay; conditions: Bos taurus
Summary of the method: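 CD spectra recorded on 10 µM compound with 100 µM calf-thymus DNA in Tris–HCl buffer (pH 7.0), 1-cm quartz cell, 200–600 nm; buffer-alone spectrum subtracted. DNA checked protein-free by A260/A280 1.8–1.9 and quantified from 260 nm absorbance.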

| Compound | Kb [1] | Activity [3] | Activity [7] | Activity [8] | Activity [10] | IC50 [2] | IC50 [4] | IC50 [5] | IC50 [6] | IC50 [9] |
| --- | --- | --- | --- | --- | --- | --- | --- | --- | --- | --- |
| Cc1oc2ccc3c(C)cc(=O)n(CC[N+](C)(C)C)c3c2c1C | 3.18 ×10⁵ /M | – | – | – | – | 49.5 µM | – | – | – | – |
| Cc1oc2ccc3c(C)cc(=O)[nH]c3c2c1C | 2.57 ×10⁵ /M | inactive | Active | Active | – | 89.2 µM | 98.9 µM | > 100 µM | 99.3 µM | > 100 µM |
| Cc1oc2ccc3c(C)cc(=O)n(CC(=O)NCCN(C)C)c3c2c1C | 1.58 ×10⁵ /M | inactive | Active | Active | – | 20.7 µM | – | 14.5 µM | 20.4 µM | – |
| Cc1oc2ccc3c(C)cc(=O)n(CCCN(C)C)c3c2c1C | 2.53 ×10⁵ /M | inactive | – | – | – | 35 µM | 74.9 µM | 45.3 µM | 29.6 µM | 71.1 µM |
| CCOC(=O)Cn1c(=O)cc(C)c2ccc3oc(C)c(C)c3c21 | 2.54 ×10⁵ /M | – | – | – | – | > 100 µM | > 100 µM | > 100 µM | > 100 µM | > 100 µM |

Second part, led by results:

| Kb [1] | Activity [3] | Activity [7] | Activity [8] | Activity [10] | Compound | IC50 [2] | IC50 [4] | IC50 [5] | IC50 [6] | IC50 [9] |
| --- | --- | --- | --- | --- | --- | --- | --- | --- | --- | --- |
| 2.66 ×10⁵ /M | inactive | Active | Active | Active | Cc1oc2ccc3c(C)cc(=O)n(CCN(C)C)c3c2c1C | 39.1 µM | 72.7 µM | 51.5 µM | 30.4 µM | 55.7 µM |
| 3.15 ×10⁵ /M | – | – | – | – | Cc1oc2ccc3c(C)cc(=O)n(Cc4ccccc4)c3c2c1C | > 100 µM | > 100 µM | > 100 µM | > 100 µM | > 100 µM |
| 2.79 ×10⁵ /M | – | – | – | – | CCn1c(=O)cc(C)c2ccc3oc(C)c(C)c3c21 | > 100 µM | > 100 µM | > 100 µM | > 100 µM | > 100 µM |
| 2.69 ×10⁵ /M | – | – | – | – | Cc1oc2ccc3c(C)cc(=O)n(CC(=O)O)c3c2c1C | > 100 µM | – | – | – | – |
| 2.06 ×10⁵ /M | – | – | – | – | Cc1oc2ccc3c(C)cc(=O)n(CC#N)c3c2c1C | > 100 µM | > 100 µM | > 100 µM | > 100 µM | > 100 µM |
